Measured values as given in ChEMBL document CHEMBL2346497, “Synthesis of novel cognition enhancers with pyrazolo[5,1-c][1,2,4]benzotriazine core acting at γ-aminobutyric acid type A (GABA(A)) receptor” (Bioorg Med Chem, 2013).
Calls of active or inactive are those of the source. No cut-off for these calls is given here.

Tests used:
[1] = tested on: Mus musculus; test: Neurotoxicity in CD1 albino mouse assessed as decrease in number of falls from rotating rod at 10 mg/kg, po by rota-rod test relative to control; format: toxicity, organism-based; design: dose 10 mg/kg, route oral; settings: in vivo, TDE = time-dependent effect
Procedure, shortened: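 Motor coordination was tested on a rota-rod turning at 24 rpm in male CD-1 mice dosed po in 1% CMC. Falls within 30 s were counted at a pretest and at 15, 30, 45 and 60 min after dosing. Each value is the mean of five mice, compared with CMC-treated controls.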

[2] = tested on: Mus musculus; test: Antiamnesic activity in CD1 albino mouse assessed as reversal of scopolamine-induced amnesia at 1 mg/kg, po administered 30 mins prior to scopolamine challenge measured after 24 hrs by passive avoidance test; format: functional, organism-based; design: dose 1 mg/kg
Procedure, shortened: (§1)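 Step-through passive avoidance in male CD-1 mice (22–24 g). Test drugs were given po, suspended in 1% carboxymethylcellulose at 10 ml/kg, 30 min before the training session. For the antiamnesic arm, scopolamine 1.5 mg/kg was injected immediately after punishment. Retention latency was compared with CMC-treated controls, n = 10–12 mice per group.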

[3] = tested on: Rattus norvegicus; test: Induction of acetylcholine release in Harlan Wistar rat parietal cortex at 10 mg/kg, ip after 60 to 80 mins by microdialysis method; format: functional, organism-based; design: dose 10 mg/kg
Procedure, shortened: (§2)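 Microdialysis in the parietal cortex of male Wistar rats, with a horizontal tube implanted at AP 0.5 mm and H 2.3 mm from bregma. One day after surgery the tube was perfused with Ringer containing physostigmine. After a 1 h settling period, 20-min fractions were collected into HCl. Drug was given ip in 1% CMC at time 0. ACh was measured by HPLC with electrochemical detection, n = 6 rats.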

[4] = tested on: Rattus norvegicus; test: Procognitive effect in Harlan Wistar rat assessed as exploring time of familiar rat during social investigatory behaviour at 1 mg/kg, po administered 30 mins prior to testing measured for 5 mins by social learning test (reference value: 27.6 secs); format: functional
[5] = tested on: Rattus norvegicus; test: Procognitive effect in Harlan Wistar rat assessed as exploring time of familiar rat during social investigatory behaviour at 10 mg/kg, po administered 30 mins prior to testing measured for 5 mins by social learning test (reference value: 27.6 secs); format: functional
[6] = tested on: Rattus norvegicus; test: Induction of acetylcholine release in Harlan Wistar rat parietal cortex at 10 mg/kg, ip measured within 120 mins by microdialysis method; format: functional, organism-based; design: dose 10 mg/kg; procedure, shortened: as §2
[7] = tested on: Mus musculus; test: Cognitive enhancing effect in CD1 albino mouse assessed as increase in retention latency at 1 to 10 mg/kg, po administered 30 mins prior to testing measured after 24 hrs by passive avoidance test relative to control; format: functional, organism-based; procedure, shortened: as §1
[8] = target: T1, Gamma-aminobutyric acid receptor subunit alpha-5 (Homo sapiens) (UniProt P31644); test: Displacement of [3H]Ro15-1788 from recombinant GABA-A alpha5beta2gamma2 receptor benzodiazepine binding site (unknown origin) at 10 uM after 1 hr relative to control
T1 sequence (whole entry): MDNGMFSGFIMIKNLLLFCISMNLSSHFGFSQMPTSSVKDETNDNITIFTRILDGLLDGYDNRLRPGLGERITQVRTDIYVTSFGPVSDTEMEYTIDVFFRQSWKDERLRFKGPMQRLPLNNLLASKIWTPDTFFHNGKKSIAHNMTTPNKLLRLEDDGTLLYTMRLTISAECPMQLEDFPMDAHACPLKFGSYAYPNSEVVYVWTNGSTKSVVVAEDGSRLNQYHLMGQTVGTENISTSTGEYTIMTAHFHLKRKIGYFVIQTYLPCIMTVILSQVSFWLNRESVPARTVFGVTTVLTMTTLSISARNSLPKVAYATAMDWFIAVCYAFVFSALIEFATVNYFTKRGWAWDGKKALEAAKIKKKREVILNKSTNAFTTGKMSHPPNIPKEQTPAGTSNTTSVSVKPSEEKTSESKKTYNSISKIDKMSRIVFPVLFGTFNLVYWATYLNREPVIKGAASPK

[9] = Displacement of [3H]Ro15-1788 from GABA-A receptor benzodiazepine binding site in bovine cerebral cortex membranes after 1 hr; format: cell membranes, Bos taurus, Membrane
[10] = tested on: Rattus norvegicus; test: Procognitive effect in Harlan Wistar rat assessed as decrease in exploring time of unfamiliar rat during social investigatory behaviour at 1 to 10 mg/kg, po administered 30 mins prior to testing measured for 5 mins by social learning test relative to control; format: functional, organism-based
[11] = tested on: Rattus norvegicus; test: Procognitive effect in Harlan Wistar rat assessed as exploring time of familiar rat during social investigatory behaviour at 3 mg/kg, po administered 30 mins prior to testing measured for 5 mins by social learning test (reference value: 27.6 secs); format: functional

In the case of `Cc1cnn2c1n[n+]([O-])c1ccc(OCc3ccncc3)cc12`, the Activity [1] is reported as “tde”, the Activity [2] is reported as “Active” and the Activity [3] is reported as “Active”. The Time [4] was 33.2 s, the Time [5] was 41.4 s and the Activity [6] was “inactive”. For the same compound, the Activity [7] was “Active”, the inhibition [8] was 36% and the Ki [9] was 24.1 nM. The Activity [10] was “inactive” and the Time [11] was 43.2 s.
